CSN inh: inhibitors of CSN-mediated cullin deneddylation, primary screen, biochemical, fluorescence polarization, uHTS | COP9 signalosome complex subunit 5 (Homo sapiens), Q92905 | Purified CSN, SCF-Nedd8-OG deneddylation | inhibition, % at 12.5 µM | actives 0.38% (n = 360,000) | AID 651999, 2013;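 active = pattern-corrected inhibition above about 35%, with an unprinted fluorescence ratio check between 0.5 and 1.5, limit read from the data, passing the limit was not always enough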
Target sequence (Q92905 whole entry, looked up, one chain of several): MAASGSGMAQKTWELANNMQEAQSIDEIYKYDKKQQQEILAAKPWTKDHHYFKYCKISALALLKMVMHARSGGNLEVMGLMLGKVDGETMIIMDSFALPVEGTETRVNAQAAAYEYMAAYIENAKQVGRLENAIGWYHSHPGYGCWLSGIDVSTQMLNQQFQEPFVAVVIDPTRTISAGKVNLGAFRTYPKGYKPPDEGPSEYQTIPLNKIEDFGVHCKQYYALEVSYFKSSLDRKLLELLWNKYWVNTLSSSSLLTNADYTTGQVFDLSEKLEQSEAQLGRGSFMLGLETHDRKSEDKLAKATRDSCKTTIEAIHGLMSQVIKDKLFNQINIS
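Assay system: purified human Csn5 enzyme expressed in HEK293T cells; Input: 0.24 nM Csn5 enzyme, final concentration; Reagent: 10 nM SCFSkp2-Nedd8OG; Compound dosing: 12.5 µM single point; Times: reaction 90 min, room temperature; Technique: fluorescence polarization readout.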
LANA-H2A inh: blockers of LANA interaction with H2A/H2B – biochemical, FP readout, HTS, primary screen; Protein LANA1 (Human herpesvirus 8 type P (isolate GK18)), Q9QR71; cell-free LANA-H2A/H2B peptide, fluorescence polarization; inhibition, % (concentration not given with the values); actives 0.6% (n = 320,000); in the data active = inhibition mostly above about 10%, no sharp cut-off; inactive = mostly below about 6.7%
HNF4A DNA FP: change in binding of human HNF4A to DNA, primary screen, biochemical, fluorescence polarization, FITC-DNA | Hepatocyte nuclear factor 4-alpha (Homo sapiens), P41235 | 1 h | activity change, % at 10 µM | actives 0.3% (n = 360,000); in the data active = activity change above about 30%, passing the limit was not always enough
ZTA DNA inh: counter-screen for EBNA-1 inhibitors: inhibitors of Epstein-Barr virus ZTA; P03206; inhibition, % at 11 µM; ZTA-DNA binding, fluorescence polarization; actives 0.15% (n = 320,000); in the data active = inhibition above about 33%
Target sequence (P03206 whole entry, looked up): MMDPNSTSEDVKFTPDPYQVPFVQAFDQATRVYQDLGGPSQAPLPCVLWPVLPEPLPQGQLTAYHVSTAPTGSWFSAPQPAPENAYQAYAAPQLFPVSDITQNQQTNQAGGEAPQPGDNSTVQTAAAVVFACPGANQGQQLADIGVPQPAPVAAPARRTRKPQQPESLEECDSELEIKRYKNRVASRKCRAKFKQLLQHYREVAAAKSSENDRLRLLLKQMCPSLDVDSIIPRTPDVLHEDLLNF
EBNA-1 inh: EBNA-1 DNA-binding inhibitors, primary screen, biochemical, fluorescence polarization. inhibition, % at 14.8 µM. actives 0.34% (n = 300,000); in the data active = inhibition above about 28%
Bfl-1 A1 inh: caspase 3/7 activation in MEF A1-2A-BIM cells, primary screen, A1 inhibitor project, cell-based, luminescence, HTS; Caspase-Glo 3/7 luminescence, 3 h; percent of clofoctol response, vehicle zero; caspase activation, % (test concentration not listed); actives 0.066% (n = 330,000); AID 2462, 2010;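 active = over half of replicate activation scores above 10%, or exactly half above 10 with the replicate mean above 10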
EBNA-1 confirm: EBNA-1 DNA-binding inhibitors, retest, confirmation, biochemical, fluorescence polarization, triplicate. shares compounds with EBNA-1 inh. Recombinant EBNA-1 DBD, Cy5-DNA fluorescence polarization. inhibition, % at 14.8 µM. actives 35% (n = 830);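 active = mean inhibition across replicates above a set limit taken from the earlier primary screen, cut at about 28% in these data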
ZTA counter trip: EBV Zta DNA binding inhibitors, counter-screen for EBNA-1 inhibitor project, biochemical, fluorescence polarization, triplicate; AID 2328, 2010; Zta-ZRE DNA binding, Cy5 fluorescence polarization; inhibition, % at 11.1 µM; 830 tested, under 10 active; shares compounds with EBNA-1 inh;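 active = mean inhibition over triplicates above a set limit taken from the primary EBNA-1 screen, cut at about 37% in these data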;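 also: purified full length Zta protein with Cy5 labeled ZRE DNA probe; inhibitors lower polarization by freeing the labeled DNA probe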
Each line names hits and unclear results; the compound was inactive in the other large screens (follow-up assays come after a bar, where shown). An excerpt weighted towards active compounds, which were near 1.5% of everything screened.

Cc1ccc(/C=C2\SC(=S)N(CCC(=O)NNC(=O)c3ccc(O)cc3)C2=O)cc1	EBNA-1 inh 28.8 | EBNA-1 confirm 56.6 | ZTA counter trip inactive
Cc1ccc2nc3c(c(C(=O)OCC(=O)NC4CCS(=O)(=O)C4)c2c1)CCCC3 (stereo not drawn)	none
O=C(NCc1ccccc1)C(c1ccccc1)n1c(C2CC2)nc2ccccc21 (stereo not drawn)	none (no result: LANA-H2A inh, ZTA DNA inh, EBNA-1 inh, Bfl-1 A1 inh)
COc1ccc(NC(=O)c2cc3c([nH]c4ccccc43)c(C)n2)cc1	none
C#CCN(C[C@@H]1[C@@H](OC(=O)NCc2ccccc2)[C@@H](OC(=O)NCc2ccccc2)CN(C(=O)OC(C)C)N1C(=O)OC(C)C)S(=O)(=O)c1ccc(C)cc1	none (no result: LANA-H2A inh, ZTA DNA inh, EBNA-1 inh, Bfl-1 A1 inh)
O=C(NC1CCCCC1)c1cc(-c2cccc(Cl)c2)on1	none
Cc1cc(Cl)ccc1OC(C)C(=O)Nc1ccc(C(=O)Nc2ccccc2C(=O)O)cc1 (stereo not drawn)	none
O=c1c(C(c2ccccc2)c2c(O)sc3ccccc3c2=O)c(O)sc2ccccc12	LANA-H2A inh 11.1, EBNA-1 inh 59.6 | EBNA-1 confirm 37.9 | ZTA counter trip 39.3
CCOc1ccccc1CNC(=O)c1ccc(NC(=O)C2=C(C)OCCS2)cc1	none
O=C(CCn1c(=S)[nH]c2ccccc2c1=O)Nc1cccc(Cl)c1	EBNA-1 inh 28 | EBNA-1 confirm inactive | ZTA counter trip inactive
CCOC(=O)c1ccc(CNC(=O)CSc2nc(NC(=O)c3ccccc3)c3c(C)c(C)oc3n2)cc1	EBNA-1 inh 40.1 | EBNA-1 confirm inactive | ZTA counter trip inactive
COc1ccc(N(C)S(=O)(=O)c2cccc(C(=O)OCC(=O)Nc3cc(C)ccc3OC)c2)cc1	none (no result: LANA-H2A inh, ZTA DNA inh, EBNA-1 inh, Bfl-1 A1 inh)
COc1ccccc1C(=O)Nc1nc2ccccc2s1	EBNA-1 inh 31 | EBNA-1 confirm inactive | ZTA counter trip inactive
Cc1ccc2nc(-c3ccc(NC(=O)C(C)N4C(=O)c5ccccc5C4=O)cc3)sc2c1 (stereo not drawn)	EBNA-1 inh 33 | EBNA-1 confirm inactive | ZTA counter trip inactive
C=CCNc1ncnc2c1ncn2[C@H]1CN(Cc2ccc(F)cc2)C[C@@H](CO)O1	none (no result: LANA-H2A inh, ZTA DNA inh, EBNA-1 inh, Bfl-1 A1 inh)
O=C(CSc1n[nH]c(=O)[nH]c1=O)NC1CC1	EBNA-1 inh 59, Bfl-1 A1 inh inconclusive | EBNA-1 confirm inactive | ZTA counter trip inactive
Cc1nc(Cc2nnc(SCC(=O)N3c4ccccc4NC(=O)C3(C)C)o2)cs1	none (no result: LANA-H2A inh, ZTA DNA inh, EBNA-1 inh, Bfl-1 A1 inh)
CC(/C=C1\SC(=S)N(c2ccc(C(=O)O)cc2)C1=O)=C\c1ccccc1	EBNA-1 inh 35.6 | EBNA-1 confirm inactive | ZTA counter trip inactive
COc1ccc(-c2nn(CCC#N)cc2C(=O)Nc2cccc(C(=O)O)c2)cc1OC	none (no result: ZTA DNA inh, EBNA-1 inh)
O=C1C(=Cc2cccs2)Oc2ccccc21	none (no result: LANA-H2A inh, ZTA DNA inh, EBNA-1 inh, Bfl-1 A1 inh)
COC(=O)c1ccc(Cn2cnc3c(cnn3-c3ccc(Cl)cc3)c2=O)o1	EBNA-1 inh 46 | EBNA-1 confirm inactive | ZTA counter trip inactive
O=C(Nc1ccc(Oc2ccccc2)cc1)C1CCN(c2ncccn2)CC1	EBNA-1 inh 39.3 | EBNA-1 confirm inactive | ZTA counter trip inactive
COc1cc(NC(=O)c2ccc(F)cc2)ccc1NC(=O)c1cc2ccccc2o1	none
Cc1cc([N+](=O)[O-])ccc1NC(=O)c1csc(C)c1C	none (no result: ZTA DNA inh, EBNA-1 inh)
COc1ccc(NC(=O)c2cc(-c3cccnc3)nc3c(C)c(C)ccc23)c(OC)c1	EBNA-1 inh 33 | EBNA-1 confirm inactive | ZTA counter trip inactive
CCOc1ccc(-n2nnc3c(=O)n(CC(=O)c4ccccc4)cnc32)cc1	EBNA-1 inh 29.6 | EBNA-1 confirm inactive | ZTA counter trip inactive
COc1ccc(C(=O)NCc2ccc3c(c2)OCO3)cc1	none
Cc1cnc(C(=O)Nc2ccc(S(=O)(=O)N(C(C)C)C(C)C)cc2)cn1	EBNA-1 inh 28.4 | EBNA-1 confirm inactive | ZTA counter trip inactive
O=C(Cc1cccc2ccccc12)Nc1ccc(-c2cc3ccccc3oc2=O)cc1	EBNA-1 inh 29 | EBNA-1 confirm inactive | ZTA counter trip inactive
CCCN1C(=O)/C(=C\C=C2/Sc3ccccc3N2CCO)SC1=S	none
COc1ccc(NC(=O)NNC(=O)C(C)Oc2ccc3ccccc3c2)cc1 (stereo not drawn)	none (no result: ZTA DNA inh, EBNA-1 inh)
CCOC(=O)C[C@@H]1OC[C@H](Cc2ccccc2)N1S(=O)(=O)c1ccc(C)cc1	none (no result: LANA-H2A inh, ZTA DNA inh, EBNA-1 inh, Bfl-1 A1 inh)
O=C(O)C(c1ccccc1)N1C(=O)/C(=C\c2ccc(O)c(O)c2)SC1=S (stereo not drawn)	none
CN1C(=O)N(C)C2(c3ccccc3)Nn3c(s/c(=C/c4ccco4)c3=O)=NC12c1ccccc1 (stereo not drawn)	EBNA-1 inh 45 | EBNA-1 confirm 77 | ZTA counter trip inactive
COc1ccc(S(=O)(=O)N2CCCCC2)cc1NC(=O)c1ccc(Cl)nc1	none (no result: EBNA-1 inh)
CC1=CC(=C(C#N)C#N)C=C(C)N1CCN1CCN(C(=O)Nc2ccc(Cl)c(Cl)c2)CC1	EBNA-1 inh 75.8 | EBNA-1 confirm 65.2 | ZTA counter trip inactive
COc1ccccc1Nc1ncc(C(=O)Nc2ccc(OC)c(OC)c2)c2ccccc12	EBNA-1 inh 79.6 | EBNA-1 confirm 54.9 | ZTA counter trip inactive
COc1ccccc1NC(=S)N(Cc1ccco1)Cc1cc2cc(C)ccc2[nH]c1=O	EBNA-1 inh 42 | EBNA-1 confirm inactive | ZTA counter trip inactive
COc1ccc(S(=O)(=O)NNC(=O)c2cc3c4ccccc4n(C)c3s2)cc1	EBNA-1 inh 32 | EBNA-1 confirm inactive | ZTA counter trip inactive
COc1ccc(-n2ncc3c(=O)n(CC(=O)N4c5ccccc5CC4C)cnc32)cc1 (stereo not drawn)	EBNA-1 inh 31.1 | EBNA-1 confirm inactive | ZTA counter trip inactive
C=CCSc1ncc(CO)n1Cc1ccccc1	none
Cc1ccnc(NS(=O)(=O)c2ccc(NC(=O)c3cc(-c4ccc(Br)cc4)nc4ccccc34)cc2)n1	EBNA-1 inh 32 | EBNA-1 confirm inactive | ZTA counter trip inactive
COc1ccc(OC)c(C(=O)C(=O)c2cc(OC)ccc2OC)c1	none (no result: LANA-H2A inh, ZTA DNA inh, EBNA-1 inh, Bfl-1 A1 inh)

Screens deposited in PubChem BioAssay by several laboratories.
